Data on 13 compounds can be found in ChEMBL document CHEMBL3352014, “Effect of acyclic monoterpene alcohols and their derivatives on TRP channels” (Bioorg Med Chem Lett, 2014).

Assay [1] concerns the target Transient receptor potential cation channel subfamily M member 8 (Rattus norvegicus, UniProt Q8R455). In words: Antagonist activity against rat TRPM8 expressed in HEK293 cells assessed as inhibition of icilin-induced increase in intracellular Ca2+ concentration by Fluo-4-AM dye based spectrofluorimetry. The assay is classed as cell-based.
In assay [2] the target is T1, Transient receptor potential cation channel subfamily A member 1 (Rattus norvegicus, UniProt Q6RI86). The assay can be described thus: Agonist activity at rat TRPA1 expressed in HEK293 cells assessed as increase in intracellular Ca2+ concentration by Fluo-4-AM dye based spectrofluorimetry. Format: cell-based.
The target in assay [3] is Transient receptor potential cation channel subfamily M member 8 (Rattus norvegicus) (UniProt Q8R455). The assay can be described thus: Agonist activity at rat TRPM8 expressed in HEK293 cells assessed as increase in intracellular Ca2+ concentration by Fluo-4-AM dye based spectrofluorimetry relative to ionomycin. Format: cell-based. Put shortly:
(§1)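 Same stably transfected HEK293 Fluo-4 calcium assay: human TRPV1, rat TRPM8. Tyrode's buffer pH 7.4, 25 °C, ex 488/em 516 nm. Efficacy is the compound-evoked [Ca2+]i rise normalized to the maximal Ca2+ influx from 4 µM ionomycin. Means of at least 3 determinations.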

For assay [4], the target named is T2, Transient receptor potential cation channel subfamily V member 1 (Homo sapiens, UniProt Q8NER1). The assay can be described thus: Agonist activity at human TRPV1 expressed in HEK293 cells assessed as increase in intracellular Ca2+ concentration by Fluo-4-AM dye based spectrofluorimetry relative to ionomycin. Format: cell-based. The gist of the method: as §1

Assay [5] deals with T1, Transient receptor potential cation channel subfamily A member 1. The assay can be described thus: Antagonist activity against rat TRPA1 expressed in HEK293 cells assessed as inhibition of AITC-induced increase in intracellular Ca2+ concentration by Fluo-4-AM dye based spectrofluorimetry. Format: cell-based.
In assay [6] the target is T2, Transient receptor potential cation channel subfamily V member 1. In words: Antagonist activity against human TRPV1 expressed in HEK293 cells assessed as inhibition of capsaicin-induced increase in intracellular Ca2+ concentration by Fluo-4-AM dye based spectrofluorimetry. Format: cell-based.
Assay [7] concerns the target Transient receptor potential cation channel subfamily A member 1 (Homo sapiens) (UniProt O75762). The assay can be described thus: Antagonist activity against TRPA1 (unknown origin) assessed as reduction in H2O2-induced receptor activation at 400 uM.
Assay [8] deals with T2, Transient receptor potential cation channel subfamily V member 1. In words: Agonist activity at human TRPV1 expressed in HEK293 cells assessed as increase in intracellular Ca2+ concentration by Fluo-4-AM dye based spectrofluorimetry. Format: cell-based. The gist of the method: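 HEK293 stably expressing human TRPV1 or rat TRPM8, grown in EMEM with non-essential amino acids, 10% FBS, 2 mM glutamine, 37 °C, 5% CO2. Fluo-4-AM loaded 1 h at room temperature; cells in Tyrode's buffer pH 7.4, about 100,000 per stirred cuvette. Fluorescence (ex 488/em 516 nm) read at 25 °C before and after various compound concentrations. EC50 from sigmoidal variable-slope fit; at least 3 determinations.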

In assay [9] the target is T3, Transient receptor potential cation channel subfamily M member 8 (Homo sapiens, UniProt Q7Z2W7). The assay can be described thus: Agonist activity at TRPM8 (unknown origin) relative to untreated control.
Assay [10] deals with T3, Transient receptor potential cation channel subfamily M member 8. The assay can be described thus: Agonist activity at TRPM8 (unknown origin).

Chain of Transient receptor potential cation channel subfamily M member 8 (Rattus norvegicus, UniProt Q8R455) (Q8R455 whole entry): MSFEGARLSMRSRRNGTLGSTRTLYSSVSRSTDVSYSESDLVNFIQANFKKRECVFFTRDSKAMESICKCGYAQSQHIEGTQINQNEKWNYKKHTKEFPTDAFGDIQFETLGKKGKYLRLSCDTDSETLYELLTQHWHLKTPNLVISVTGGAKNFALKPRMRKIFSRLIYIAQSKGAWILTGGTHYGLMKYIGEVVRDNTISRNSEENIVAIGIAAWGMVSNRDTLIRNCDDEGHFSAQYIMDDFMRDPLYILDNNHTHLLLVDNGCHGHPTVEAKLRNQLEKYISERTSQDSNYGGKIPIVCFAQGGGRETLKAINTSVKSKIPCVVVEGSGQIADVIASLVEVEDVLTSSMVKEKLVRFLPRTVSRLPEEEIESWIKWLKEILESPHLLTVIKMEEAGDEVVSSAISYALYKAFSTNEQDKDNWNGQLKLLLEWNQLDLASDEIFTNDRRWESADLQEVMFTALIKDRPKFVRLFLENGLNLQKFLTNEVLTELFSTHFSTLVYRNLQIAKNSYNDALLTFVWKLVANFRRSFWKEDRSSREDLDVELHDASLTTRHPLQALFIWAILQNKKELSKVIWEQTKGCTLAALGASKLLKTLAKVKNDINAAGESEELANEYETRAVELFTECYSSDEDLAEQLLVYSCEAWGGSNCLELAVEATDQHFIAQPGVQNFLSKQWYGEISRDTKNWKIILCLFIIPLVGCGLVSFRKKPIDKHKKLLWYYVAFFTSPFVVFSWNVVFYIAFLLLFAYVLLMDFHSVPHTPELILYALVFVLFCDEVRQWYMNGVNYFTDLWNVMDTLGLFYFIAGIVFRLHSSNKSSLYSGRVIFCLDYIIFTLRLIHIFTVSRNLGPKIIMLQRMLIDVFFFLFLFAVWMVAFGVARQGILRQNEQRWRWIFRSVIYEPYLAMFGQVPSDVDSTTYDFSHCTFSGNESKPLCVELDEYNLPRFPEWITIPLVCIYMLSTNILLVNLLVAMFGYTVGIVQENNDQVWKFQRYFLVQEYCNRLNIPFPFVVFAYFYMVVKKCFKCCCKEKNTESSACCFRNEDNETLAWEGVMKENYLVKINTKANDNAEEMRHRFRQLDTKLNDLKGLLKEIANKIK
Chain of Transient receptor potential cation channel subfamily M member 8 (Rattus norvegicus) (Q8R455 whole entry, looked up): as the sequence (Q8R455 whole entry) above
T2 sequence (Q8NER1 whole entry): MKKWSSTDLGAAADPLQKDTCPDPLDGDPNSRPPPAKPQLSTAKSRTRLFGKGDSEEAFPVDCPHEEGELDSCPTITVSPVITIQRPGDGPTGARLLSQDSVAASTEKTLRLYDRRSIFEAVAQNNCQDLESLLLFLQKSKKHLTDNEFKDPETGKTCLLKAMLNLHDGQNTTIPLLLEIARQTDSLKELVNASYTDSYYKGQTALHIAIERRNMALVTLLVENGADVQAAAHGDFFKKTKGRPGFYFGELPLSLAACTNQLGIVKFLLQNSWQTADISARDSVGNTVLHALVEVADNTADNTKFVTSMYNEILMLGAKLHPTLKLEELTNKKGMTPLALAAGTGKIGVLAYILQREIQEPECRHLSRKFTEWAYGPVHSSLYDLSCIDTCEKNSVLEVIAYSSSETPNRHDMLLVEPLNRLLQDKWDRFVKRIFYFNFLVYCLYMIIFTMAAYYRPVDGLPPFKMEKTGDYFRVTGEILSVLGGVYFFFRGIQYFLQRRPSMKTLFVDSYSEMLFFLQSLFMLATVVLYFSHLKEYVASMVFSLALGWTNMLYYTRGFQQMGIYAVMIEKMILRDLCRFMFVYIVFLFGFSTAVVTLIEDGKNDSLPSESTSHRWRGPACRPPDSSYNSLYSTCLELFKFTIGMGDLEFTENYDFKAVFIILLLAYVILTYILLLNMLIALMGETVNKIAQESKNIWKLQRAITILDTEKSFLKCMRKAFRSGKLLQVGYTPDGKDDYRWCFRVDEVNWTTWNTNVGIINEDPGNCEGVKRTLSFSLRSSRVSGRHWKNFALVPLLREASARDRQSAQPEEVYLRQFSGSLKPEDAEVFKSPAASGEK
T1 sequence (Q6RI86 whole entry): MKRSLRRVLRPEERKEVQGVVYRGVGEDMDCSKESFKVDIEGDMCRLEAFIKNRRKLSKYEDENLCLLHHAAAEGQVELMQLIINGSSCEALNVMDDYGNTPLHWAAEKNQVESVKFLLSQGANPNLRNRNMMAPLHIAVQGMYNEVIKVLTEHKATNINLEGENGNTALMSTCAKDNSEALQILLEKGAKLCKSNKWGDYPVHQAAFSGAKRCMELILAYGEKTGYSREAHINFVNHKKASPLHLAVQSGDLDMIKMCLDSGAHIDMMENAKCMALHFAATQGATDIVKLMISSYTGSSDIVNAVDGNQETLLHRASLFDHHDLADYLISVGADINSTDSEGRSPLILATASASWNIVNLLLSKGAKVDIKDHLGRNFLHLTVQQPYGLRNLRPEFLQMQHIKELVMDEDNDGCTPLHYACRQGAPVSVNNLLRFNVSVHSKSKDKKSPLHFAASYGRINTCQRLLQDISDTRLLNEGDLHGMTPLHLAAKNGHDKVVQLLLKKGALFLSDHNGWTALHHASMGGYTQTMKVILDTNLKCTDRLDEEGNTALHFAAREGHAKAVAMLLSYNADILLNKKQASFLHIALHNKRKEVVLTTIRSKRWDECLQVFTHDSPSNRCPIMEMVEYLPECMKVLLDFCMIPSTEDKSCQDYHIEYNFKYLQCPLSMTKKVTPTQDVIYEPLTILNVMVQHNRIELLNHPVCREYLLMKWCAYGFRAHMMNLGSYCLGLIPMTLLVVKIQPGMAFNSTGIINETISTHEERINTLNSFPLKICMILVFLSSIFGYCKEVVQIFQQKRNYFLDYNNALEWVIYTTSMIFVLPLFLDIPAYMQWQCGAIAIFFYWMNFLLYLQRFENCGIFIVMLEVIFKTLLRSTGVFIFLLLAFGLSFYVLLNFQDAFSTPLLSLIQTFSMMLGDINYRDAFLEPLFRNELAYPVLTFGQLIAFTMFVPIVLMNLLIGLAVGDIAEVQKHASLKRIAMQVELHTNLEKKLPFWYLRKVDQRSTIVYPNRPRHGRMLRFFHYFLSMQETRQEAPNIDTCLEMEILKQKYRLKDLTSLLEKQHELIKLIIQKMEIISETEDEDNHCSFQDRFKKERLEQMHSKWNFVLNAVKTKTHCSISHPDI
Chain of Transient receptor potential cation channel subfamily A member 1 (Homo sapiens) (O75762 whole entry): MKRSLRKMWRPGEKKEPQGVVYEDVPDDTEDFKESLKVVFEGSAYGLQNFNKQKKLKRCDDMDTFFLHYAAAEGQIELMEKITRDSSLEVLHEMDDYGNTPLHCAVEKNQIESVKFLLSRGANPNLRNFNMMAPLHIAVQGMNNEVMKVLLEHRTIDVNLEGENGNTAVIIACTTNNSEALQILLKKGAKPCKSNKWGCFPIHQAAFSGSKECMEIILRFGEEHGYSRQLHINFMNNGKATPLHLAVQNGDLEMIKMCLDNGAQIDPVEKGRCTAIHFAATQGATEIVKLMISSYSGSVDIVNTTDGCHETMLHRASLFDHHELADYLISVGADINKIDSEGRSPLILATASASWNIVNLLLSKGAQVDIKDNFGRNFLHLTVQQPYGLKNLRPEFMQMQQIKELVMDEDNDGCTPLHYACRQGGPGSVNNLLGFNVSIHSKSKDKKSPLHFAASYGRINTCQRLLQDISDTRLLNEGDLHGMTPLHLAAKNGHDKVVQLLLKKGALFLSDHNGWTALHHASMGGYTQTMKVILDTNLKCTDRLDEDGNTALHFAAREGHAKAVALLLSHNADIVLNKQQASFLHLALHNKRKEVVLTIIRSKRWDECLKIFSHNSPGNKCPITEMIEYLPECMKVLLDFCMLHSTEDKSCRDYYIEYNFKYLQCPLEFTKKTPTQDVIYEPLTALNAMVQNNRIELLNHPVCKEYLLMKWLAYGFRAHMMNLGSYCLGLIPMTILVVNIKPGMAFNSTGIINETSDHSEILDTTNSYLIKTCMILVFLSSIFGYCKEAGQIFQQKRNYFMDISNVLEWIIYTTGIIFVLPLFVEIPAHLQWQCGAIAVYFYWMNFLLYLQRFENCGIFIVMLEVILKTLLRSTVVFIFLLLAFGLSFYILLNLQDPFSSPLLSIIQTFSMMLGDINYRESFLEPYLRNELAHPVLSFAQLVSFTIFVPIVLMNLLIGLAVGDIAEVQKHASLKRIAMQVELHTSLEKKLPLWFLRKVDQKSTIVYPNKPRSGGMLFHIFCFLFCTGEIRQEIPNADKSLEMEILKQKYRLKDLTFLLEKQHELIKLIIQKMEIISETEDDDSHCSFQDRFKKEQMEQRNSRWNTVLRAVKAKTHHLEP

For the compound `CC(=O)OCCC(C)CCC=C(C)C` (stereo unspecified) [CITRONELLYL ACETATE], the IC50 in assay [1], in assay [5] and in assay [6] was over 100 µM in each case. Further, the EC50 in assay [2] was determined as 12.2 µM. The Efficacy in [3] and in assay [4] was under 10% each time. The inhibition in assay [7] was 70%.

For `CC(C)=CCC/C(C)=C/COC(=O)c1ccc(C)cc1`, the IC50 in assay [1] was over 100 µM; in assay [5] it was 1 µM; in assay [6], over 100 µM. Further, the half-maximal effective concentration (EC50) in assay [2] was determined as 0.33 µM; in assay [8], 6 µM. Further, the Efficacy in assay [3] is under 10%; in [4], 17.6%.

Take `CC(C)=CCC/C(C)=C\CNC(=O)NC1CCCCC1`: the IC50 is 30 µM in assay [1], 4.4 µM in assay [5] and 15.7 µM in [6]. The figures for the EC50 in assay [2] and in assay [8] were 2.65 µM and 8.9 µM, respectively. Also, the Efficacy in assay [3] is under 10%; in [4] it was 50.1%.

In the case of `COc1ccc(CC(=O)OC/C=C(\C)CCC=C(C)C)cc1`, the IC50 in [1] is over 100 µM; in assay [5], 0.38 µM; in [6], over 100 µM. Further, the figures for the EC50 in assay [2] and in assay [8] were 0.51 µM and 8 µM, respectively. Besides, the Efficacy in [3] was under 10%; in assay [4], 13.2%.

`CC(C)=CCC/C(C)=C\CNC(=O)Oc1ccc(C(C)(C)C)cc1`: the IC50 in [1] was over 100 µM; in assay [5], 0.029 µM; in assay [6] it was over 100 µM. Further, the EC50 was 0.018 µM in [2] and 6.5 µM in assay [8]. Moreover, the Efficacy is under 10% in [3] and 15.8% in assay [4].

Turning to `CC(C)=CCC/C(C)=C/CNC(=O)Nc1ccc(C(C)(C)C)cc1`, the IC50 is over 100 µM in assay [1], 0.57 µM in [5] and 76.8 µM in [6]. The EC50 in assay [2] is 0.092 µM; in [8], 8.7 µM. For the same compound, the Efficacy in [3] was under 10%; in [4], 21.9%.

On to `CC(C)=CCC/C(C)=C/CNC(=O)Nc1cccc(Cl)c1`, for which the results for the IC50 in assay [1], in assay [5] and in assay [6] were over 100 µM, 0.48 µM and 0.71 µM, respectively. The results for the EC50 in assay [2] and in [8] were 0.61 µM and 2.5 µM, respectively. The values for the Efficacy in assay [3] and in assay [4] were under 10% and 21.2%, respectively.

Take `CC(C)=CCC/C(C)=C/COC(=O)CCc1ccccc1`: the IC50 in assay [1] was over 100 µM; in assay [5] it was 0.17 µM; in [6], over 100 µM. The 50% effective concentration (EC50) in [2] amounted to 0.39 µM; in [8], 4 µM. Moreover, the Efficacy in [3] is under 10%; in assay [4], 27.7%.

With `CC(C)=CCC/C(C)=C/CNC(=O)Oc1ccc(C(C)(C)C)cc1`, the IC50 was found to be 86.5 µM in [1], 0.038 µM in assay [5] and 92.3 µM in assay [6]. Moreover, the values for the EC50 in [2] and in [8] were 0.045 µM and 10.7 µM, respectively. Further, the Efficacy in [3] is under 10%; in assay [4] it was 22.4%.

Regarding `CC(C)=CCC/C(C)=C/CO` [GERANIOL], the Efficacy in [9] is 28%; in [3], under 10%; in assay [4], under 10%. Also, the IC50 in assay [1], in assay [5] and in assay [6] was over 100 µM in each case. In addition, in [10], a half-maximal response (EC50) required 5900 µM.

On to `CC(C)=CCC/C(C)=C\COC(=O)Nc1ccc(C(C)(C)C)cc1`, for which the IC50 is over 100 µM in assay [1], 0.29 µM in assay [5] and 74.6 µM in [6]. Besides, the EC50 in assay [2] was determined as 0.041 µM; in [8] it was 7.8 µM. The Efficacy in assay [3] is under 10%; in assay [4], 24%.

For the compound `CC(C)=CCC/C(C)=C\CNC(=O)Cc1ccc(Cl)cc1`, the IC50 worked out at 2.2 µM in assay [1], 0.94 µM in assay [5] and 0.53 µM in assay [6]. Further, the 50% effective concentration (EC50) in [2] was 1 µM; in [8], 0.43 µM. For the same compound, the Efficacy in assay [3] is under 10%; in assay [4], 57.9%.

Consider `CC(C)=CCC/C(C)=C/CNC(=O)CCc1ccccc1`, for which the IC50 in assay [1] was 5.5 µM; in assay [5] it was 7.4 µM; in [6], over 100 µM. Further, the EC50 in assay [2] was determined as 7.5 µM; in [8], 16.2 µM. Besides, the Efficacy in [3] was under 10%; in assay [4], 10.5%.

By IC50 is commonly meant the concentration that gives 50% inhibition. What is called EC50 is the concentration needed to bring the measured effect to its halfway point. Usually inhibition stands for the percentage by which the read-out fell short of the control.
